Measured values from the array DNA melting data of Ke et al. (doi:10.1101/2024.01.08.574731).

How the values were obtained:
[1] = folding enthalpy; higher = less favourable; fluorescence melt of hairpins on a sequencing array, two-state fit; conditions: sodium 0.088 M
Procedure, shortened: (§1)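 Folding enthalpy and melting temperature were estimated with bootstrapped two-state fits and combined across four replicates by inverse-variance weighting, with fitted temperatures raised by 9.35 °C to match UV melts. The data were Cy3 fluorescence of library hairpins, with annealed Cy3 and quencher oligos, on a sequenced MiSeq flow cell in 50 mM Na-HEPES pH 8.0, 25 mM NaCl, imaged in 2.5 °C steps up to 60 °C and normalised to pre-quench Cy3 and control constructs.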

[2] = melting temperature; fluorescence melt of hairpins on a sequencing array, two-state fit, raised by 9.35 °C to match UV melts; conditions: sodium 0.088 M
Procedure, shortened: as §1

Row | Sequence | folding enthalpy [1] [kcal/mol] | Tm [2] [°C]
1 | GTTAAGCGAAAGCTAAAC (((.(((....))).))) | -19.9 | 41.5
2 | GCCCTCGAAAGAGCGGC ((((((....))).))) | -37.3 | 55.7
3 | GTCTCGTCGAAAGACGAC (((..(((....)))))) | -7.57 | 37
4 | GCAGCACGAAAGTGATGC (((.(((....))).))) | -36.2 | 69
5 | GAACATGGAAACATGTCC (.(((((....))))).) | -15.4 | 35.8
6 | GAACTCGGAAACGAGCTC ((.((((....)))).)) | -19 | 42.2
7 | GTCACCGGAAACGGTGGC (.(((((....))))).) | -29.4 | 63.5
8 | GATCACATTAGTGATC ((((((....)))))) | -45 | 59.2
9 | GCGTGCTCGAAAGAGCGC (((..(((....)))))) | -10.2 | 51.5
10 | GTGGACGAAAGTCTGCAC ((((((....)))..))) | -15.7 | 40.6
11 | GTAGACCGAAAGGTTAC (((.(((....)))))) | -16.7 | 38.5
12 | GCTCTCGAAAGAGTGAGC ((((((....)))..))) | -26 | 41.6
13 | GCGGATGGAAACATTCGC (((.(((....))).))) | -43.5 | 55.1
14 | GTTCAAGAAATTGAAC ((((((....)))))) | -29.2 | 45.1
15 | GCTCCAGGAAACTGGGGC ((.((((....)))).)) | -39.6 | 57.6
16 | GGCTAAACGAAAGTTGCC (((..(((....)))))) | -22.5 | 47.6
17 | GCGAGCCCGAAAGGGCGC (((..(((....)))))) | -7.38 | 55.8
18 | GCATATGGAAACGTATGC (((((.(....).))))) | -33.3 | 47
19 | GATCTGTGGCCAGATC ((((((....)))))) | -33.9 | 50.4
20 | GATCTATCACTAGATC ((((((....)))))) | -31.9 | 38.6
21 | GGTACCCCGAAAGGGACC (((..(((....)))))) | -19.8 | 46.7
22 | GCAAATGGAAACATCTGC (((.(((....))).))) | -20.3 | 33
23 | GCAGCGCCGAAAGGCTGC (((..(((....)))))) | -14.7 | 53.9

Row | Sequence | folding enthalpy [1] [kcal/mol] | Tm [2] [°C]
24 | GCGAGGTATCGC ((((....)))) | -21.6 | 55.6
25 | GACAGCCCGAAAGGGGTC (((..(((....)))))) | -11.4 | 34.6
26 | GTTCCCGAAAGGGACAAC ((((((....)))..))) | -8.79 | 33.6
27 | GGAGTGGGAAACCGTTCC (((..((....))..))) | -17.8 | 32.3
28 | GTGCACGAAAGTGCTCAC ((((((....)))..))) | -7.03 | 43.3
29 | GTCACCACGAAAGTGGAC (((..(((....)))))) | -7.89 | 31.1
30 | CGCACCGGAAACGGGCG (((.(((....)))))) | -25.2 | 55.7
31 | GAAAGCGAAAGCTCTTTC ((((((....)))..))) | -16.7 | 38.2
32 | GTGCCGCGAAAGCGTCAC (((.(((....))).))) | -29.1 | 61.7
33 | GATCGAGGCGTCGATC ((((((....)))))) | -40.6 | 55.1
34 | GCAAACGAAAGTTGATGC ((((((....)))..))) | -15.2 | 35.9
35 | GGGACTCCGAAAGGACCC (((..(((....)))))) | -16 | 41.5
36 | GGGCTTGGAAACAGGCTC (.((.((....)).)).) | -24.4 | 38.3
37 | GTTTAAGGAAACTTAAAC (((((((....))))))) | -40.6 | 46.5
38 | GAAGCCGAAAGGCATTC ((((((....))).))) | -11.1 | 40.6
39 | GATCCCAAGGGGGATC ((((((....)))))) | -33 | 58.1
40 | GATCCGGCCTCGGATC ((((((....)))))) | -42.1 | 58.7
41 | GACAACCGAAAGGTCGTC (((.(((....))).))) | -38.6 | 49.5
42 | GGAACTCCGAAAGGATCC (((..(((....)))))) | -7.77 | 27
43 | GTTTCTGGAAACAGAGAC ((.((((....)))).)) | -26.9 | 37.2
44 | GATCATTAGTATGATC ((((((....)))))) | -31.8 | 45.2
45 | GGGCTTCGAAAGAACCC (((.(((....)))))) | -28.9 | 48.6
46 | GGGCTCGAAAGAGTCCCC ((((((....)))..))) | -15.8 | 60.3

Row | Sequence | folding enthalpy [1] [kcal/mol] | Tm [2] [°C]
47 | GGGAAGGAAACTTCCC ((((((....)))))) | -31.8 | 58.1
48 | GAATCACGAAAGTGTTTC (((.(((....))).))) | -24.7 | 41.5
49 | GATCTAGTGTAGATC ((((((...)))))) | -26.4 | 38.5
50 | GCGTACCGAAAGGTCGC (((.(((....)))))) | -36.5 | 63.5
51 | GTAGACGAAAGTCGATAC ((((((....)))..))) | -11.2 | 34.7
52 | GATCGACCGGTCGATC ((((((....)))))) | -51.5 | 61.5
53 | GCTGTGCGAAAGCGCTGC ((.(.((....)).).)) | -25.6 | 60.1
54 | GATCAAGAATTTGATC ((((((....)))))) | -30.8 | 49
55 | GATCTATAAGTAGATC ((((((....)))))) | -35.6 | 41.6
56 | GTGTTCGGAAACAAACAC (((((.(....).))))) | -29.7 | 37.8
57 | GGTTCGCCGAAAGGCACC (((..(((....)))))) | -8.49 | 30.1
58 | GATCTATGCGTAGATC ((((((....)))))) | -41.5 | 48.2
59 | GATCATCCCGATGATC ((((((....)))))) | -51.9 | 52.1
60 | GCGCTCCGAAAGGACGC (((.(((....)))))) | -33.6 | 60
61 | GACATCGGAAACGATGCC (.(((((....))))).) | -12.5 | 44.9
62 | GGATAAGAAATTATCC ((((((....)))))) | -27.6 | 42.1
63 | GAGGCGGGAAACCGTCTC (((.(((....))).))) | -38.3 | 56.8
64 | GCGAGCGAAAGCTTCGC ((((((....))).))) | -28 | 66.1
65 | GTGTGCGAAAGCATCAC ((((((....))).))) | -21.9 | 54
66 | GATCATTCACATGATC ((((((....)))))) | -39.8 | 46.6
67 | GACGACCGAAAGGTAGTC (((.(((....))).))) | -38.6 | 57.7
68 | CGCCCGGAAACGGTCGCG ((((((....)))..))) | -21.2 | 50.1
69 | GGATTCGGAAACGAATCC (((((((....))))))) | -35.8 | 67.1

Row | Sequence | folding enthalpy [1] [kcal/mol] | Tm [2] [°C]
70 | GATCCCAGCGGGGATC ((((((....)))))) | -34.9 | 60.6
71 | GGTCTGGGAAACCGGATC (.((.((....)).)).) | -23.2 | 40
72 | GTGAGGGGAAACCTTCGC (.((.((....)).)).) | -21.5 | 33.6
73 | GTGGCTCCGAAAGGACAC (((..(((....)))))) | -14.6 | 47.8
74 | GCGTATTCGAAAGAACGC (((..(((....)))))) | -24.4 | 42.2
75 | GGTTCCGAAAGGAAGACC ((((((....)))..))) | -15.1 | 42.1
76 | GCTCTGGGAAACCAGAAC (.(((((....))))).) | -16.9 | 37.1
77 | GAGATGCGAAAGCACTC (((.(((....)))))) | -19.2 | 48.4
78 | GCGAAACCGAAAGGTCGC (((..(((....)))))) | -29.9 | 54.4
79 | GCGGGTGCCGC ((((...)))) | -23.3 | 55.9
80 | GCTATTGGAAACAACAGC (((.(((....))).))) | -16.9 | 33.7
81 | GATCGGAGTTCCGATC ((((((....)))))) | -37.8 | 56.7
82 | GCTTCCGAAAGGACCAGC ((((((....)))..))) | -14.2 | 31.2
83 | GCATGAGGAAACTCATAC (.(((((....))))).) | -17.2 | 32.6
84 | GAAACCCGAAAGGGATTC (((.(((....))).))) | -23.6 | 49.3
85 | GCGGGGGGAAACCTCCGC ((((.((....)).)))) | -40.9 | 66.7
86 | GGTCTACGAAAGTATACC (((.(((....))).))) | -35.5 | 42.2
87 | GTCAGTGGAAACACTAAC ((.((((....)))).)) | -17.4 | 30.9
88 | GGGAGCGAAAGCTTGCCC ((((((....)))..))) | -12.2 | 39.4
89 | GATCGGAGTGCCGATC ((((((....)))))) | -30.2 | 57
90 | GCAGTGCGAAAGCTCAGC ((.(.((....)).).)) | -14.7 | 49.2
91 | GTAAAGGCGAAAGCCTAC (((..(((....)))))) | -10 | 35
92 | CGCTCGGAAACGATCGCG ((((((....)))..))) | -24.2 | 40.2
